Laboratory results as given in ChEMBL document CHEMBL1147467, “Design and synthesis of oxadiazolidinediones as inhibitors of plasminogen activator inhibitor-1” (Bioorg Med Chem Lett, 2004).

Tests used:
[1] = target: T1, Plasminogen activator inhibitor 1 (Homo sapiens, UniProt P05121); test: Inhibitory activity against plasminogen activator inhibitor-1
[2] = target: T1, Plasminogen activator inhibitor 1; test: In vitro concentration required for inhibition of tissue type plasminogen activator by plasminogen activator inhibitor-1 at concentration 25 um
Procedure, shortened: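 Recombinant human PAI-1 (140 nM) preincubated 1 h at room temperature with compound (1-100 µM final, ≤0.2% DMSO) in pH 6.6 buffer. Recombinant human tPA (70 nM; PAI-1:tPA 2:1) then added for 30 min, followed by the chromogenic tPA substrate Spectrozyme-tPA, with A405 read at 0 and 60 min.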
Target sequence in this assay (P05121 whole entry): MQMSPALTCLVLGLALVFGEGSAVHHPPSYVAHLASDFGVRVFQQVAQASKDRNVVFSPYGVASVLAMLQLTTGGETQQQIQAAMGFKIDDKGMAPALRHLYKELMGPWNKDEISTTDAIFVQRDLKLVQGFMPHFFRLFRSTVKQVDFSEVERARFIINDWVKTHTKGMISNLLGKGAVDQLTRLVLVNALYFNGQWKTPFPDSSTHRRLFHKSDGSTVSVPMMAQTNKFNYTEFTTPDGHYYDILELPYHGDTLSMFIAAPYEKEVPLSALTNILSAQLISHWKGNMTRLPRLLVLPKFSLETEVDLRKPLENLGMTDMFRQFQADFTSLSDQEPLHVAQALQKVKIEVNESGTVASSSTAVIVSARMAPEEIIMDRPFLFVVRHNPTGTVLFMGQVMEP

[3] = target: T1, Plasminogen activator inhibitor 1; test: In vitro inhibition of plasminogen activator inhibitor-1 at concentration 25 um
Target sequence in this assay (P05121 whole entry, looked up): as the sequence (P05121 whole entry) above

SMILES | IC50 [1] | IC50 [2] | other results
CC(/C=C/c1ccc(OCc2ccc(Cl)c(Cl)c2)cc1)n1oc(=O)[nH]c1=O (centres undefined) | 6.1 µM |  | 
C/C(=C\Cn1oc(=O)[nH]c1=O)c1cccc(OCc2ccccn2)c1 |  | 24 µM | 
O=c1[nH]c(=O)n(C(CCc2ccc(OCc3cc(C(F)(F)F)cc(C(F)(F)F)c3)cc2)c2ccccc2)o1 (centres undefined) | 0.39 µM |  | 
CCCCC(CCn1oc(=O)[nH]c1=O)c1cccc(Oc2cccc(C)c2)c1 (centres undefined) | 2.2 µM |  | 
O=c1[nH]c(=O)n(C/C=C/c2cc(OCc3ccc(C(F)(F)F)cc3)cc(OCc3ccc(C(F)(F)F)cc3)c2)o1 |  | 2.5 µM | 
COc1cc(/C=C/Cn2oc(=O)[nH]c2=O)ccc1OCc1ccc(Cl)c(Cl)c1 |  | 3.22 µM | 
C/C(=C\Cn1oc(=O)[nH]c1=O)c1cccc(OCc2ccccc2)c1 |  |  | inhibition [3]: 24%
C/C(=C/Cn1oc(=O)[nH]c1=O)c1cccc(COc2cc(C(F)(F)F)cc(C(F)(F)F)c2)c1 |  | 7.2 µM | 
O=c1[nH]c(=O)n(C/C=C/c2cc(OCc3ccc(Cl)c(Cl)c3)ccc2Cl)o1 |  | 3.8 µM | 
CC/C(=C\Cn1oc(=O)[nH]c1=O)c1ccc(OCc2cc(C(F)(F)F)cc(C(F)(F)F)c2)cc1 | 9 µM |  | 
O=c1[nH]c(=O)n(C(CCc2ccc(OCc3cccc(Cl)c3)cc2)c2ccccc2)o1 (centres undefined) | 0.68 µM |  | 
O=c1[nH]c(=O)n(C/C=C/c2cc(OCc3ccc(Cl)cc3)cc(OCc3ccc(Cl)cc3)c2)o1 |  | 2.1 µM | 
CCCC/C(=C\Cn1oc(=O)[nH]c1=O)c1cccc(Oc2cc(Cl)cc(Cl)c2)c1 | 1.9 µM |  | 
C/C(=C\Cn1oc(=O)[nH]c1=O)c1cccc(OCc2cccc(C)c2)c1 |  |  | inhibition [3]: 37%
C/C(=C\Cn1oc(=O)[nH]c1=O)c1cccc(OCc2ccccc2-c2ccccc2)c1 |  | 2.3 µM | 
O=c1[nH]c(=O)n(C/C=C/c2ccc(OCc3cc(C(F)(F)F)cc(C(F)(F)F)c3)cc2)o1 | 14.9 µM |  | 
C/C(=C\Cn1oc(=O)[nH]c1=O)c1cccc(OCc2cc(C(F)(F)F)cc(C(F)(F)F)c2)c1 |  | 9.4 µM | 
CC(/C=C/c1ccc(OCc2cccc(C(F)(F)F)c2)cc1)n1oc(=O)[nH]c1=O (centres undefined) | 5.8 µM |  | 
C/C(=C\Cn1oc(=O)[nH]c1=O)c1cccc(COc2cc(C(F)(F)F)cc(C(F)(F)F)c2)c1 |  | 5.29 µM | 
